# Screening data from PubChem.
# SUMO Mot1 rescue = inhibitors of SUMOylation pathway: yeast Mot1-301 growth rescue; S. cerevisiae Mot1-301 growth rescue, ATP luminescence, 38.5C; percent above DMSO median, 100 means doubled; growth rescue, % at 18.8 µM; 320,000 tested, 1% active; AID 2716;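 active = every valid replicate shows activation above 250% relative to neutral control wells; inactive = the rest, any valid replicate at or below 250%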;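 note: OY570 slx delta 5 strain wells were the positive control but not used for scaling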
# Cneo AK release = causes C. neoformans cell lysis | adenylate kinase release luminescence, 4 h; normalised: neutral wells 0, clomiphene wells 100 | lysis activity, % at 15 µM | 360,000 tested, 0.2% active | AID 651654;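 active = mean lysis activity across replicates of at least 80%, whatever share of replicates individually reach that level; inactive = mean lysis activity below 80%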
#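 Test system: log-phase Cryptococcus neoformans yeast cells. Input: 5 × 10^6 yeast cells/mL. Medium: fresh YPD growth medium. Doses: single dose. Incubation: static 4 h at 37 °C with compound, 1 h detection. Measured by: luminescent adenylate kinase detection reagent. Read-out: signal increase indicating cell lysis. Benchmarks: Clomiphene.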
# C2C12 statin = protects C2C12 myotubes from simvastatin toxicity. ATP luminescence, 48 h; scaled: DMSO 0, geranylgeraniol control 100. rescue of ATP level, % at 7.49 µM. 330,000 tested, 0.78% active. AID 602340;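 active = mean ATP rescue above about 67%, or every replicate alone reaching that limit, limit read from the data, passing the limit was not always enough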;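 note: myotubes were challenged with 10 µM simvastatin during compound exposure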
# Mot1 SUMO dose = yeast SUMO pathway inhibition in dose response | 2,300 tested, under 10 active | growth activity, percent, % at 42 µM | AID 493004 | S. cerevisiae Mot1-301 galactose growth, ATP luminescence, 24 h; -100 = growth of slx-deleted rescue strain | shares compounds with SUMO Mot1 rescue;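 active = Signal drops as the depositor expects, and the fitted half-maximal dose is no more than ten times the top valid tested dose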;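 note: more negative values mean stronger growth rescue toward the control strain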
# Active calls of the source: *; · = no result shown; + = active, no number. An excerpt weighted towards active compounds, which were near 1.5% of everything screened.
SMILES,SUMO Mot1 rescue,Cneo AK release,C2C12 statin,Mot1 SUMO dose
O=C(NC(=S)Nc1ccccc1N1CCCC1)c1ccc([N+](=O)[O-])cc1,407.0*,·,·,-0.1
O=C(CN1CCc2ccccc21)NN1CC(=O)N(c2ccc(Cl)cc2)CC1=O,483.7*,·,·,-0.7
Cc1nn(CC(=O)Nc2ccccn2)c(C)c1[N+](=O)[O-],423.8*,-4.8,23.9,0.2
CCC(=O)Nc1ccc2c(c1)OC[C@H](C)N(CC1CCCCC1)C[C@H](C)[C@@H](OC)CN(C)C2=O,·,·,30.4,·
O=C(O)C[C@H]1C[C@@H]2c3cc(NS(=O)(=O)c4ccccc4)ccc3O[C@@H]2[C@H](CO)O1,·,-0.8,0.1,·
COc1ccc(-c2nc3n(c(=O)c2C#N)CCS3)cc1,-11.3,·,·,·
CC(=O)Nc1nn(C)c2nc3ccc(C)cc3cc12,479.1*,-1.6,-6.6,0.3
C=CCN1C(=O)[C@]2(O[C@H](CCn3cc(CCO)nn3)[C@@H]([Si](C)(C)c3ccc(OC)cc3)[C@@H]2C)c2cc(N3C(=O)c4cccc5cccc3c45)ccc21,·,54.8,·,·
O=C(COC(=O)C1COc2ccccc2O1)NC1CCS(=O)(=O)C1 (configuration not stated),473.4*,-0.1,-0.1,-0.2
Cc1ccc(C(C(=O)NCC2CCCO2)N(Cc2ccccc2F)C(=O)Cn2nnc(-c3cccs3)n2)cc1 (configuration not stated),371.4*,2.9,-6.6,0.1
COc1ccc(OC)c(-c2nnc(SCC(=O)N3CCCc4ccccc43)o2)c1,-4.5,-0.7,14.5,·
O=C(c1ccc(CS(=O)(=O)c2ccc(Br)cc2)o1)N1CCN(c2ccccn2)CC1,6.3,-2.8,2.9,·
Cc1nnc(NC(=O)c2cccc(S(=O)(=O)N3CCc4ccccc43)c2)s1,·,-1.7,15.8,·
Cn1c(=O)[nH]c(=O)c2c1nc(Sc1ccccc1)n2CCc1ccccc1,614.4*,3.5,-4.8,0.3
O=C1CN(C(=O)COC(=O)CCNS(=O)(=O)c2ccc(Cl)cc2)c2ccccc2N1,364.8*,-1.1,·,-0.2
CCOC(=O)CNC(=O)c1c(C)nn(C)c1Cl,668.8*,·,·,1.2
N=c1n(CCCOc2ccc(Br)cc2)c2ccccc2n1CC(N)=O,363.0*,-1.5,-22.6,-0.2
C[C@@]12C(=O)Nc3cc(F)ccc3C(=O)N1[C@H]1c3ccccc3OC[C@@H]1[C@@H]2c1ccccc1,+,-5.1,9.9,0.3
N#CC1=C(N)Oc2cc(O)ccc2C1c1cccs1 (configuration not stated),84.4,1.8,20.2,·
O=C(COC(=O)C1COc2ccccc2O1)NC(=O)NC1CCCCC1 (configuration not stated),9.3,-5.2,-0.6,·
CCn1cc(CCCC(=O)NCc2ccccc2OC)c2ccccc21,888.5*,2.3,-26.4,-0.3
N#CCSc1nc2c(c(C3CC=CCC3)c1C#N)CCC2 (configuration not stated),+,·,3.6,0.9
Cc1ccc(NC(=O)C(CC(C)C)NC(=O)C2CCC(C)CC2)nc1 (configuration not stated),634.2*,·,-3.8,0.3
COC(=O)c1sc2ccccc2c1NC(=O)c1ccc(S(=O)(=O)N2CCCC(C)C2)cc1 (configuration not stated),511.3*,3.7,-4.7,-0.2
CC(=O)c1cc(Cl)ccc1OC(=O)c1ccco1,6.0,-0.5,1.3,·
SMILES,SUMO Mot1 rescue,Cneo AK release,C2C12 statin,Mot1 SUMO dose
C[C@@H]1CN([C@H](C)CO)C(=O)c2cc(NC(=O)C3CCCCC3)ccc2O[C@@H](C)CCCCO[C@@H]1CN(C)S(C)(=O)=O,·,·,-29.2,·
Cc1cc(C)cc(C(=O)Nc2ccc3[nH]c(=O)[nH]c3c2)c1,365.8,·,·,·
Cn1c(=O)n(CCCOc2ccc(Br)cc2)c2ccccc21,-23.2,-5.4,12.1,·
CCOC(=O)c1c(-c2ccccc2)oc2ccc(OCC(=O)O)cc12,146.1,·,·,·
CN(C)c1ccc(C(=O)/C=C/c2cccnc2)cc1,422.7,-5.0,4.1,·
O=C1NC2(CCCCCC2)C(=O)N1Cc1ccccc1,-2.6,25.4,2.9,·
Cc1noc(C)c1NC(=O)Nc1ccc2c(c1)C(=O)N([C@H](C)CO)C[C@H](C)[C@@H](CN(C)C(=O)C1CCCCC1)OCCCC[C@H](C)O2,·,0.7,·,·
CCN1CCCC1CN(Cc1cc2ccc(C)cc2[nH]c1=O)C(=S)Nc1ccccc1OC (configuration not stated),80.9,4.6,·,·
O=C1NC(c2ccccc2)C(C(=O)c2cccs2)C(O)(C(F)(F)F)N1 (configuration not stated),374.4*,·,60.2,-0.4
C[C@H](CO)N1C[C@H](C)[C@H](CN(C)Cc2ccc(C(F)(F)F)cc2)OCCCC[C@H](C)Oc2ccc(NS(=O)(=O)c3cn(C)cn3)cc2C1=O,·,1.4,·,·
COc1ccc(S(=O)(=O)Nc2ccc3c(c2)C(=O)N([C@@H](C)CO)C[C@H](C)[C@@H](CN(C)S(=O)(=O)c2c(C)noc2C)OCCCC[C@@H](C)O3)cc1,·,-0.9,·,·
Cc1cccc(NC(=S)N(CCN(C)C)Cc2cc3cccc(C)c3[nH]c2=O)c1,-19.3,·,·,·
c1ccc(-c2csc(N3CCN(c4ccccn4)CC3)n2)cc1,698.9*,-7.0,-25.6,-0.5
N#Cc1c(C(F)(F)F)cc(-c2ccc(F)cc2)[nH]c1=O,9.8,·,-9.3,·
Cc1cccc(-c2ccc([C@@H]3[C@@H](CO)N4CCCCN(C(=O)c5ccc6c(c5)OCO6)C[C@H]34)cc2)c1,·,0.9,3.1,·
COc1ccccc1C(=O)N1CCN(c2ccccn2)CC1,7.5,1.0,11.4,·
CCc1ccc(NC(=O)CSc2nnc(CC)c(CC)n2)cc1,21.2,0.4,·,·
COc1cccc(NC(=O)CN(C)C(=O)C2CC(=O)N(CCc3ccc(OC)c(OC)c3)C2)c1 (configuration not stated),·,-2.2,-0.1,·
CC(C)(C)C(=O)NCC12C=CC(O1)C1C(=O)N(c3ccccc3)C(=O)C12 (configuration not stated),12.5,0.6,-26.3,·
CCc1cccc(C)c1NC(=O)CSc1nnc(-c2cc3cc(Br)ccc3o2)n1CC,+,-1.5,-13.1,0.3
CCCNC(=O)N(C)C[C@@H]1Oc2ncc(C#CCc3ccccc3)cc2C(=O)N([C@H](C)CO)C[C@H]1C,·,2.4,2.5,·
CCOc1cc(/C=C2\NC(=O)NC2=O)ccc1OC(C)C(=O)O (configuration not stated),513.8*,1.0,6.3,0.8
O=C(Nc1ccc2[nH]c(=O)[nH]c2c1)c1c(F)c(F)c(F)c(F)c1F,613.3*,·,·,0.5
CCCC#Cc1cnc2c(c1)C(=O)N([C@H](C)CO)C[C@H](C)[C@H](CN(C)C(=O)CCN1CCCCC1)O2,·,2.9,5.9,·
COc1cccc(/C=N/NC(=O)CNC(=O)c2ccncc2)c1O,11.5,-7.1,-4.6,·
SMILES,SUMO Mot1 rescue,Cneo AK release,C2C12 statin,Mot1 SUMO dose
Cc1cc(NC(=O)c2ccccc2Cl)no1,-19.9,-2.6,-4.2,·
CCCN1C[C@@H](C)[C@H](OC)CN(C)C(=O)c2cc(NC(=O)Nc3cccc(OC)c3)ccc2OC[C@@H]1C,·,·,15.1,·
CCN1CCC[C@H]1CNC(=O)c1c(O)c(Cl)cc(Cl)c1OC,1.6,0.6,-3.6,·
CCNC(=O)[C@@H]1[C@@H](CO)[C@@H]2Cn3c(ccc(C4=CCCC4)c3=O)[C@@H]2N1C(=O)C1CC1,·,0.8,-4.7,·
C[C@H](CO)N1C[C@H](C)[C@@H](CN(C)S(=O)(=O)c2ccc(F)cc2)OCCCC[C@H](C)Oc2ccc(NS(=O)(=O)c3cccs3)cc2C1=O,·,-1.2,·,·
Cc1ccc(NC(=O)C(c2ccccc2)N2CCN(CC(=O)NC3CC3)CC2)cc1Cl (configuration not stated),-12.3,-2.1,-14.0,·
